Measurements reported in ChEMBL document CHEMBL1123981, “Arylpiperazine derivatives as high-affinity 5-HT1A serotonin ligands” (J Med Chem, 1988).

Experiments:
Assay type in all cases: tissue-based
[1] = target: T1, 5-hydroxytryptamine receptor 1A (Rattus norvegicus, UniProt P19327); experiment: Evaluated for binding affinity towards 5-hydroxytryptamine 1A receptor in rat brain
T1 sequence (P19327 whole entry): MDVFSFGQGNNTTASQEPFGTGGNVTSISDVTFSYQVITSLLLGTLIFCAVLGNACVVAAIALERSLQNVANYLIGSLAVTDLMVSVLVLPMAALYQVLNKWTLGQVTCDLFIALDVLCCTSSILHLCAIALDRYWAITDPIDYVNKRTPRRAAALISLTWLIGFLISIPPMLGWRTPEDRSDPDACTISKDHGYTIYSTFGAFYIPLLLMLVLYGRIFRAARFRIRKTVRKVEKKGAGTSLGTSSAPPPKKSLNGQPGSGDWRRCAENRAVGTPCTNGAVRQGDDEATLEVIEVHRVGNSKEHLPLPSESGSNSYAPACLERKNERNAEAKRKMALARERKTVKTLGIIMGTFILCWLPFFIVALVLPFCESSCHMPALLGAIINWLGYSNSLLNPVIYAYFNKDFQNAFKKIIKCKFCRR

[2] = target: T2, 5-hydroxytryptamine receptor 1A (Rattus norvegicus) (UniProt P19327); experiment: Hill coefficient in rat brain 5-hydroxytryptamine 1A assay
T2 sequence (whole entry): T1 sequence (P19327 whole entry)

[3] = target: T1, 5-hydroxytryptamine receptor 1A; experiment: Binding affinity towards 5-hydroxytryptamine 1A receptor in rat brain
How it was run: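 Rat hippocampal membranes (male Sprague-Dawley, ca. 220 g), homogenized in 50 mM Tris-HCl/0.5 mM EDTA/10 mM MgSO4, washed, preincubated 15 min at 37 °C; 0.1 nM [3H]8-OH-DPAT with 4 mg wet tissue in Tris pH 7.7 with pargyline, ascorbate; eleven competitor concentrations; 37 °C 20 min; nonspecific with 1 μM 8-OH-DPAT; filtration, scintillation counting; Ki by Cheng–Prusoff.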

Row | Compound | Ki [1] | Hill coefficient [2] | Ki [3]
1 | c1ccc2c(N3CCNCC3)cccc2c1 | 11 nM | 0.85 | –
2 | c1ccc(C2CCNCC2)cc1 | 1520 nM | 0.97 | –
3 | c1ccc2cc(N3CCNCC3)ccc2c1 | 2900 nM | 1.02 | –
4 | COc1ccccc1N1CCN(CCCCNC(=O)c2ccccc2)CC1 | 2 nM | 0.88 | –
5 | O=C1c2ccccc2C(=O)N1CCCN1CCN(c2ccccc2)CC1 | 200 nM | 0.99 | –
6 | O=C1c2ccccc2C(=O)N1CCCCN1CCN(c2ccccc2)CC1 | 10 nM | 0.99 | –
7 | NCCCCN1CCN(c2ccccc2)CC1 | > 6000 nM | – | –
8 | O=C(NCCCCN1CCN(c2ncccn2)CC1)c1ccccc1 | 60 nM | 0.79 | –
9 | COc1ccc(Cl)cc1N1CCNCC1 | 870 nM | 0.97 | –
10 | O=C1c2ccccc2C(=O)N1CCCCN1CCN(c2ncccn2)CC1 | 36 nM | 1.03 | –
11 | O=C(NCCCCN1CCN(c2ccccc2)CC1)c1ccccc1 | – | 0.82 | 11 nM
12 | c1cnc(N2CCNCC2)nc1 [2-PIPERAZIN-1-YL-PYRIMIDINE] | 1410 nM | 0.95 | –
13 | CC(=O)NCCCCN1CCN(c2ccccc2)CC1 | 250 nM | 0.99 | –
14 | O=C1c2ccccc2C(=O)N1CCCCN1CCN(c2cccc3ccccc23)CC1 | 1 nM | 1.16 | –
15 | O=C1c2ccccc2C(=O)N1CCCCCN1CCN(c2ccccc2)CC1 | 8.5 nM | 0.91 | –
16 | COc1ccccc1N1CCNCC1 | 68 nM | 0.88 | –
17 | Clc1cccc(N2CCNCC2)c1 [CHLOROPHENYLPIPERAZINE] | 130 nM | 0.91 | –
18 | O=C1c2ccccc2C(=O)N1CCN1CCN(c2ccccc2)CC1 | > 10000 nM | – | –
19 | FC(F)(F)c1cccc(N2CCNCC2)c1 | 175 nM | 0.97 | –
20 | CC1(C)CC(=O)N(CCCCN2CCN(c3ncccn3)CC2)C(=O)C1 | – | 1 | –
21 | c1ccc(N2CCNCC2)cc1 [PHENYLPIPERAZINE] | 380 nM | 0.95 | –
